Assay results published in ChEMBL document CHEMBL3098097, “Design, synthesis and evaluation of 7-azaindazolyl-indolyl-maleimides as glycogen synthase kinase-3β (GSK-3β) inhibitors” (Eur J Med Chem, 2013).
Calls of active or inactive are those of the source. No cut-off for these calls is given here.

Columns and labels:
[1] = target: T1, Glycogen synthase kinase-3 beta (Homo sapiens, UniProt P49841); test: Inhibition of recombinant GST-tagged GSK-3beta (unknown origin) expressed in Escherichia coli BL21 assessed as phosphate incorporation in CREB
Target sequence in this assay (P49841 whole entry): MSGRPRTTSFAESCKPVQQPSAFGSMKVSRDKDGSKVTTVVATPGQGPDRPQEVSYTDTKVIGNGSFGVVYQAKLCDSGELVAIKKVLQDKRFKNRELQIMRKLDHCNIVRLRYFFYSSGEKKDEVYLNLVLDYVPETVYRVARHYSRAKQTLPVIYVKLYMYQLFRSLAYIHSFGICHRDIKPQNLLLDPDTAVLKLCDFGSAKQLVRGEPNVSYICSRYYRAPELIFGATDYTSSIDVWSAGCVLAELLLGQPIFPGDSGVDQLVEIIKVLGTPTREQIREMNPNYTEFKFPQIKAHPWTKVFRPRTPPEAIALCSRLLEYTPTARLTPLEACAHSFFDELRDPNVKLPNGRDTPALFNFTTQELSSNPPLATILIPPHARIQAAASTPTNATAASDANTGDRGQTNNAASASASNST

[2] = target: T1, Glycogen synthase kinase-3 beta; test: Inhibition of GSK-3beta in human SH-SY5Y cells assessed as reduction of amyloid beta (25 to 35)-induced Tau hyperphosphorylation at Ser396 at 10 uM incubated for 1 hr prior to amyloid beta (25 to 35) induction measured after 6 hrs by Western blotting analysis; type: cell-based
How it was run: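 SH-SY5Y cells (ATCC) in 1:1 DMEM:Ham's F12 with 10% FBS and 1% penicillin/streptomycin, 5% CO2. Grown to ~80% confluence, serum-deprived 12 h, inhibitor added 1 h before Aβ25–35 for another 6 h. Lysed in SDS loading buffer, run on 10% SDS-PAGE, blotted to PVDF, probed with rabbit anti-Tau pS396, ECL detection.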
Target sequence in this assay (P49841 whole entry, looked up): as the sequence (P49841 whole entry) above

[3] = target: T1, Glycogen synthase kinase-3 beta; test: Inhibition of recombinant GST-tagged GSK-3beta (unknown origin) expressed in Escherichia coli BL21 assessed as phosphate incorporation in CREB at 20 ug/mL relative to control
How it was run: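 GST-GSK-3β expressed in E. coli BL21-CodonPlus (DE3), purified by GSTrap and thrombin-cleaved. Activity measured by Z'-LYTE kinase assay at 50 nM final enzyme. Run in triplicate with blanks subtracted. Activity given as pmol phosphate incorporated into CREB per minute or as percent of maximal activity.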
Target sequence in this assay (P49841 whole entry, looked up): as the sequence (P49841 whole entry) above

[4] = target: Mitogen-activated protein kinase 3 (Homo sapiens, UniProt P27361); test: Inhibition of recombinant ERK1 (unknown origin) expressed in Escherichia coli
How it was run: (§1)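 E. coli-expressed recombinant kinase tested in a Z'-LYTE kinase assay kit.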

[5] = target: T2, Inhibitor of nuclear factor kappa-B kinase subunit beta (Homo sapiens, UniProt O14920); test: Inhibition of recombinant IKK2 (unknown origin) expressed in baculovirus expression system
T2 sequence (O14920 whole entry): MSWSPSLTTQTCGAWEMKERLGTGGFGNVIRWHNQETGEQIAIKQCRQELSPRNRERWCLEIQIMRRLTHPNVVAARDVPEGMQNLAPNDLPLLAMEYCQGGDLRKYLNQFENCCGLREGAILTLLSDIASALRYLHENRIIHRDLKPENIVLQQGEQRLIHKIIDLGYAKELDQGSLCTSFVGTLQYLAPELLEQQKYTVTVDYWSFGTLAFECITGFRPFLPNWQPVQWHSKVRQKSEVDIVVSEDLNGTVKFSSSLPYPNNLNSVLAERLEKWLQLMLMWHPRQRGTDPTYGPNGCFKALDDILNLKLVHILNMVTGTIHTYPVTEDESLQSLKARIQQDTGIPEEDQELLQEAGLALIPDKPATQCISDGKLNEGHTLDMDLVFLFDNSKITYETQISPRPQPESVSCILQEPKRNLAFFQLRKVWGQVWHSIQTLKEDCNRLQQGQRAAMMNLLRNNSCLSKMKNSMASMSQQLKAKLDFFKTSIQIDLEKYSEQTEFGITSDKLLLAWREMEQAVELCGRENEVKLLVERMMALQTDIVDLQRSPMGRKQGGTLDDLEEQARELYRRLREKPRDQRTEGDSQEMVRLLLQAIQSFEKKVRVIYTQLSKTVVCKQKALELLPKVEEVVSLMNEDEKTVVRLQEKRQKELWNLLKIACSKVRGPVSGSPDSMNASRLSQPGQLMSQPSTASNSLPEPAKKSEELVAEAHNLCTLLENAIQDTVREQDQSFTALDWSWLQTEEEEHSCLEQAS
How it was run: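 Recombinant kinase expressed in the Bac-to-Bac baculovirus system, tested in a Z'-LYTE kinase assay kit.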

[6] = target: T3, Protein kinase C epsilon type (Homo sapiens, UniProt Q02156); test: Inhibition of recombinant PKCE (unknown origin) expressed in baculovirus expression system
T3 sequence (Q02156 whole entry): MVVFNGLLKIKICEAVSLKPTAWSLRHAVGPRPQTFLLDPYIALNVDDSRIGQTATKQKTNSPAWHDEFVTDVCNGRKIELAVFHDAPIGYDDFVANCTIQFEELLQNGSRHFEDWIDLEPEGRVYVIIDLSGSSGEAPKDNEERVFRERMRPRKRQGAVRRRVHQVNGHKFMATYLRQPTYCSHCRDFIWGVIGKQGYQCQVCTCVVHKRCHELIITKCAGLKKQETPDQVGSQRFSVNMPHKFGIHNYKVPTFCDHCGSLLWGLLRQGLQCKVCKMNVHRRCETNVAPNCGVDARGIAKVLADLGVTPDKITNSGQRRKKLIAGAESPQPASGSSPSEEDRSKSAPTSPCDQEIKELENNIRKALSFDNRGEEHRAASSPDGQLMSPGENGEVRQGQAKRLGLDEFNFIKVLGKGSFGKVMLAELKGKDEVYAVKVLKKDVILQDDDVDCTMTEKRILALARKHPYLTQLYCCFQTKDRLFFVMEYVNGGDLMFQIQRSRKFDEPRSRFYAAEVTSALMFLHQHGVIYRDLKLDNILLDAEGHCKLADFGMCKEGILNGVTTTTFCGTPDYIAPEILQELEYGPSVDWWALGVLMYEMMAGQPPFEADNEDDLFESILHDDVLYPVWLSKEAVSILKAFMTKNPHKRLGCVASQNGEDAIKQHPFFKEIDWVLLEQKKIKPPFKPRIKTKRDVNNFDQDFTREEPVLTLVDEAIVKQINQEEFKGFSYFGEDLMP

[7] = target: Dual specificity mitogen-activated protein kinase kinase 1 (Homo sapiens, UniProt Q02750); test: Inhibition of recombinant MEK1 (unknown origin) expressed in Escherichia coli; how it was run: as §1
[8] = target: T4, Aurora kinase A (Homo sapiens, UniProt O14965); test: Inhibition of recombinant aurora kinase A (unknown origin) expressed in Escherichia coli; how it was run: as §1
T4 sequence (O14965 whole entry): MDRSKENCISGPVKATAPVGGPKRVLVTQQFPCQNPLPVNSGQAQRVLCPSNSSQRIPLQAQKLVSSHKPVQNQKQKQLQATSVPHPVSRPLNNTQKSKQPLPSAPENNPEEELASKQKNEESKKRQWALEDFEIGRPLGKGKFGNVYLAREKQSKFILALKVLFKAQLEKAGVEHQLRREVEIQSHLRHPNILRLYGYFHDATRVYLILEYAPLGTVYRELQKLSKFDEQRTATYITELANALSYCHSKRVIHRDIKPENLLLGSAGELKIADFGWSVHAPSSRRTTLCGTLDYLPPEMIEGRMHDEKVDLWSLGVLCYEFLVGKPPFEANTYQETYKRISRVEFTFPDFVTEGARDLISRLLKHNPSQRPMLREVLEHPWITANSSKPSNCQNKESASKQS

Dual specificity mitogen-activated protein kinase kinase 1, sequence (Q02750 whole entry): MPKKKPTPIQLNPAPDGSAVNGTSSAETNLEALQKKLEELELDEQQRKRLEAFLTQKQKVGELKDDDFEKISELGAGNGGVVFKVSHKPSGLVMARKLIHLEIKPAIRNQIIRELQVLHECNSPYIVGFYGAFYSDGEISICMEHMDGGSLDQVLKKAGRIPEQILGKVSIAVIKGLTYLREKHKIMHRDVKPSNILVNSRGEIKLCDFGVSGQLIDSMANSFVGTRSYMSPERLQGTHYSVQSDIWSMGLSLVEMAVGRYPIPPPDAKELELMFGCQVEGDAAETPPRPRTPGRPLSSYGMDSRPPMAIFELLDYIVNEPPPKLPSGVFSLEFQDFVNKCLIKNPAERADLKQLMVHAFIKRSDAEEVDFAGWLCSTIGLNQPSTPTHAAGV
Mitogen-activated protein kinase 3, sequence (P27361 whole entry): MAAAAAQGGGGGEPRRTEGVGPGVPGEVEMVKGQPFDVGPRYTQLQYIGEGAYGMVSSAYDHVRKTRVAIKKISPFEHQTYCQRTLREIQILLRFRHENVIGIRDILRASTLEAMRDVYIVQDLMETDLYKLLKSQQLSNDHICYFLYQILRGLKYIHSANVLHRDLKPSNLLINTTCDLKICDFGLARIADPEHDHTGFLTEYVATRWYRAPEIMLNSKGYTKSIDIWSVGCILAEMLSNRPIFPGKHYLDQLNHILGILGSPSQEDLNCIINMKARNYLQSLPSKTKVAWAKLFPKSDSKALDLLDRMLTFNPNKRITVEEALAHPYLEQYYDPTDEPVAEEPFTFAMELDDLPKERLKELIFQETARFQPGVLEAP

SMILES | IC50 [1] | inhibition [2] | also measured
Cn1cc(C2=C(c3nn(CCCN4CCOCC4)c4ncccc34)C(=O)NC2=O)c2ccccc21 | 0.75 µM | Active | 
O=C1NC(=O)C(c2n[nH]c3ncccc23)=C1c1c[nH]c2ccccc12 | 7.31 µM |  | 
NC(=S)NN1C(=O)C(c2c[nH]c3ccccc23)=C(c2n[nH]c3ncccc23)C1=O |  |  | inhibition [3]: 33.7%
Cn1cc(C2=C(c3nn(CCCCN4CCOCC4)c4ncccc34)C(=O)NC2=O)c2ccccc21 | 0.46 µM |  | 
C=CCn1cc(C2=C(c3nn(CCCN4CCOCC4)c4ncccc34)C(=O)NC2=O)c2ccccc21 | 0.96 µM |  | 
Cn1cc(C2=C(c3n[nH]c4ncccc34)C(=O)NC2=O)c2ccccc21 | 12.3 µM |  | 
Cn1cc(C2=C(c3nn(CCN4CCOCC4)c4ncccc34)C(=O)NC2=O)c2ccccc21 | 0.36 µM | Active | IC50 [4]: > 40 µM; IC50 [5]: > 40 µM; IC50 [6]: > 40 µM; IC50 [7]: > 40 µM; IC50 [8]: > 40 µM
NC(=O)NN1C(=O)C(c2c[nH]c3ccccc23)=C(c2n[nH]c3ncccc23)C1=O |  |  | inhibition [3]: -6.81%
Cn1cc(C2=C(c3nn(CCCO)c4ncccc34)C(=O)NC2=O)c2ccccc21 | 1.09 µM | Active | 
O=C1NC(=O)C(c2nn(CCCN3CCOCC3)c3ncccc23)=C1c1c[nH]c2ccccc12 | 0.83 µM | Active | 
COC(=O)CN1C(=O)C(c2c[nH]c3ccccc23)=C(c2n[nH]c3ncccc23)C1=O |  |  | inhibition [3]: 51.5%
Cn1cc(C2=C(c3nn(CCCn4ccnc4)c4ncccc34)C(=O)NC2=O)c2ccccc21 | 4.89 µM |  | 
Cn1cc(C2=C(c3nn(CCCCn4ccnc4)c4ncccc34)C(=O)NC2=O)c2ccccc21 | 0.96 µM |  | 
Cn1cc(C2=C(c3nn(CCCN4CCCCC4)c4ncccc34)C(=O)NC2=O)c2ccccc21 | 2.66 µM |  | 
CN(C)CCCn1nc(C2=C(c3cn(C)c4ccccc34)C(=O)NC2=O)c2cccnc21 | 5.69 µM |  | 
O=C1NC(=O)C(c2nn(CCCN3CCOCC3)c3ncccc23)=C1c1cn(Cc2ccccc2)c2ccccc12 | 1.9 µM |  | 
O=C1NC(=O)C(c2nn(CCCN3CCOCC3)c3ncccc23)=C1c1cn(CCCN2CCOCC2)c2ccccc12 | 1.29 µM | inactive | 
Cn1cc(C2=C(c3nn(CCn4ccnc4)c4ncccc34)C(=O)NC2=O)c2ccccc21 | 0.81 µM | Active | IC50 [4]: > 40 µM; IC50 [5]: > 40 µM; IC50 [6]: > 40 µM; IC50 [7]: > 40 µM; IC50 [8]: > 40 µM
NN1C(=O)C(c2c[nH]c3ccccc23)=C(c2n[nH]c3ncccc23)C1=O |  |  | inhibition [3]: 28.6%
CC(C)n1cc(C2=C(c3nn(CCCN4CCOCC4)c4ncccc34)C(=O)NC2=O)c2ccccc21 | 0.38 µM | Active | IC50 [4]: > 40 µM; IC50 [5]: > 40 µM; IC50 [6]: > 40 µM; IC50 [7]: > 40 µM; IC50 [8]: > 40 µM
O=CNN1C(=O)C(c2c[nH]c3ccccc23)=C(c2n[nH]c3ncccc23)C1=O |  |  | inhibition [3]: -7.42%
O=C1C(c2c[nH]c3ccccc23)=C(c2n[nH]c3ncccc23)C(=O)N1c1ccccc1 |  |  | inhibition [3]: 4.14%
C=Cn1cc(C2=C(c3nn(CCCN4CCOCC4)c4ncccc34)C(=O)NC2=O)c2ccccc21 | 8.84 µM |  | 
CN1CCN(CCCn2nc(C3=C(c4cn(C)c5ccccc45)C(=O)NC3=O)c3cccnc32)CC1 | 3.34 µM |  | 
CC(C)CN1C(=O)C(c2c[nH]c3ccccc23)=C(c2n[nH]c3ncccc23)C1=O |  |  | inhibition [3]: 45.7%
O=C1NC(=O)C(c2nn(CCCN3CCOCC3)c3ncccc23)=C1c1cn(CCCn2ccnc2)c2ccccc12 | 0.68 µM | inactive | 
